Experimental data pooled from the literature.
Each line is one published result; the experiments were not run side by side.
SLC6A2: Sodium-dependent noradrenaline transporter (SLC6A2, Homo sapiens, UniProt P23975)
NPSR1: Neuropeptide S receptor (NPSR1, Homo sapiens, UniProt Q6W5P4)
CHRM5: Muscarinic acetylcholine receptor M5 (CHRM5, Homo sapiens, UniProt P08912)
MC4R: Melanocortin receptor 4 (MC4R, Homo sapiens, UniProt P32245)
NQO2: Ribosyldihydronicotinamide dehydrogenase [quinone] (NQO2, Homo sapiens, UniProt P16083)

| Compound | target | test | setting | quantity | value |
| --- | --- | --- | --- | --- | --- |
| Cc1c(S(=O)(=O)O)oc2c1C(=O)C(=O)c1c-2ccc2c1CCCC2(C)C | Cholinesterase (BCHE, Homo sapiens, UniProt P06276) | enzyme activity, inhibitor | – | Ki | > 100 µM |
| CCOC(=O)[C@@]12C[C@@H]1[C@@H](n1ccc3c(NCCc4ccccc4)nc(C#Cc4ccccc4)nc31)[C@H](O)[C@@H]2O | SLC6A2 | ligand displacement, radioligand | – | Ki | 2.82 µM |
| COc1cccc(C2c3c(ncn(Cc4cccs4)c3=N)Oc3ccc4ccccc4c32)c1 (stereo not drawn) | NPSR1 | cAMP, antagonist, TR-FRET | – | IC50 | 19.4 µM |
| Nc1ncnc2c1ncn2[C@@H]1O[C@H](COP(=O)(O)OP(=O)(O)OP(=O)(O)OP(=O)(O)OP(=O)(O)OC[C@H]2O[C@@H](n3cnc4c(N)ncnc43)[C@H](O)[C@@H]2O)[C@@H](O)[C@H]1O | adk (Escherichia coli, UniProt P69441) | binding, ITC | – | Kd | 0.354 µM |
| O=c1ccc2ccccc2o1 | Growth factor receptor-bound protein 2 (GRB2, Homo sapiens, UniProt P62993) | binding, fluorescence | – | Kd | 5.56 µM |
| Cc1cnc(-c2ccc(-c3ccc(NC(=O)Nc4c(F)cc(F)cc4F)cc3F)c3c2C(=O)NC3)[nH]1 | Tyrosine-protein kinase Fgr (FGR, Homo sapiens, UniProt P09769) | binding, competition with immobilised ligand | – | Kd | 0.083 µM |
| COc1ccc(C2c3c(n(Cc4ccccc4)cnc3=N)Oc3ccc4ccccc4c32)cc1OC (stereo not drawn) | NPSR1 | calcium signal, antagonist | – | IC50 | > 30 µM |
| CC[C@@H]1SC2(CCN(C)CC2)NC1=O | CHRM5 | calcium signal, agonist | – | EC50 | 1.08 µM |
| CCCCN1CCC(COC(=O)c2ccc(N)c(OCF)c2)CC1 | CHRM5 | cell-free assay, radioligand | – | Ki | > 10 µM |
| COc1cccc(C2c3c(ncn(-c4ccc(-c5ccccc5)cc4)c3=N)Oc3ccc4ccccc4c32)c1 (stereo not drawn) | NPSR1 | cAMP, antagonist, TR-FRET | – | IC50 | > 100 µM |
| CCCC[C@H](NC(=O)[C@H](CO)NC(=O)[C@H](Cc1ccc(O)cc1)NC(=O)[C@H](CO)NC(C)=O)C(=O)N[C@@H](CCC(=O)O)C(=O)N[C@@H](Cc1c[nH]cn1)C(=O)N[C@@H](C)C(=O)N[C@@H](CCCNC(=N)N)C(=O)N[C@@H](Cc1c[nH]c2ccccc12)C(=O)NCC(=O)N[C@@H](CCCCN)C(=O)N1CCC[C@H]1C(=O)N[C@H](C(=O)NCC(=O)N[C@@H](CCCCN)C(=O)N[C@@H](CCCCN)C(=O)N[C@@H](CCCNC(=N)N)C(N)=O)C(C)C | MC4R | ligand displacement in cells, radioligand | – | Ki | > 1 µM |
| O=C(O)Cc1ccccc1Nc1c(Cl)cccc1Cl | NQO2 | enzyme activity, inhibitor, absorbance | – | Ki | > 1000 µM |
| N=c1c2c(ncn1-c1ccccc1)Oc1ccc3ccccc3c1C2c1ccccc1 (stereo not drawn) | NPSR1 | calcium signal, antagonist | – | IC50 | 0.69 µM |
| CN1CCN(C2=Nc3cc(Cl)ccc3Nc3ccccc32)CC1 | NQO2 | enzyme activity, inhibitor | – | Ki | 746 µM |
| N=c1c2c(ncn1CCc1ccccc1)Oc1ccc3ccccc3c1C2c1ccccc1 (stereo not drawn) | NPSR1 | cAMP, antagonist, TR-FRET | – | IC50 | 4.87 µM |
| CSSc1ccccc1C(=O)O | srtA (Staphylococcus aureus, UniProt Q2FV99) | enzyme activity, inhibitor, fluorescence | pH 7.5 | Ki | 367 µM |
| CCOC(=O)c1ccccc1 | Or67a (Drosophila melanogaster, UniProt Q9VT08) | binding, MST | – | Kd | ~0.5 µM |
| CC[C@H](C)[C@H](NC(=O)CN)C(=O)N[C@H](C(=O)N[C@@H](CC(N)=O)C(=O)N[C@H](C(=O)N[C@@H](CC(C)C)C(=O)N[C@@H](CCC(N)=O)C(=O)N[C@@H](CCCCN)C(=O)N[C@@H](Cc1ccc(O)cc1)C(=O)N[C@@H](Cc1ccc(O)cc1)C(=O)N[C@@H](CO)C(=O)N[C@@H](CCCNC(=N)N)C(=O)N[C@H](C(=O)N[C@@H](CCCNC(=N)N)C(=O)NCC(=O)NCC(=O)N[C@@H](CCCNC(=N)N)C(=O)N[C@@H](CO)C(=O)N[C@@H](C)C(=O)N[C@H](C(=O)N[C@@H](CC(C)C)C(=O)N[C@@H](CO)C(=O)N[C@H]1CSSC[C@@H](C(=O)N[C@@H](CCCNC(=N)N)C(=O)N[C@@H](CCCNC(=N)N)C(=O)N[C@@H](CCCCN)C(=O)N[C@@H](CCCCN)C(N)=O)NC(=O)[C@H](CO)NC(=O)[C@H](CCCCN)NC(=O)[C@H](CCCNC(=N)N)NC(=O)CNC(=O)[C@H](CCCNC(=N)N)NC(=O)[C@H]([C@@H](C)O)NC(=O)[C@H](CO)NC(=O)[C@H](CO)NC(=O)[C@H](CCCCN)NC(=O)CNC(=O)[C@H]([C@@H](C)CC)NC(=O)[C@H](CCC(N)=O)NC(=O)[C@H](CCC(=O)O)NC(=O)[C@H](CCC(=O)O)NC(=O)[C@H](CCCCN)NC(=O)[C@@H]2CCCN2C(=O)[C@H](CC(C)C)NC1=O)C(C)C)C(C)C)[C@@H](C)O)[C@@H](C)CC | MC4R | ligand displacement in cells | – | Ki | 0.292 µM |
| N=c1c2c(ncn1Cc1ccccc1)Oc1ccc3ccccc3c1C2c1ccccc1 (stereo not drawn) | NPSR1 | calcium signal, antagonist | – | IC50 | > 30 µM |
| O[C@@H]1[C@H](O)[C@@H]2C[C@@H]2[C@H]1n1cnc2c(NCC(c3ccccc3)c3ccccc3)nc(C#Cc3ccccc3)nc21 | SLC6A2 | ligand displacement, radioligand | – | Ki | 5.78 µM |
| NC(=O)N1c2ccccc2C=Cc2ccccc21 | NQO2 | enzyme activity, inhibitor | – | Ki | > 500 µM |
| COc1ccc(C2c3ccc(OCc4ccccc4)cc3Oc3ncn(CCN4CCOCC4)c(=N)c32)cc1OC (stereo not drawn) | NPSR1 | calcium signal, antagonist | – | IC50 | > 30 µM |
| CCCOC(=O)[C@@]12C[C@@H]1[C@@H](n1cnc3c(NC)nc(C#Cc4ccc(Cl)s4)nc31)[C@H](O)[C@@H]2O | SLC6A2 | ligand displacement, radioligand | cell membranes | Ki | > 10 µM |
| Nc1ncnc2c1ncn2[C@@H]1O[C@H](COP(=O)(O)OP(=O)(O)OP(=O)(O)O)[C@@H](O)[C@H]1O | dnaA (Escherichia coli, UniProt P03004, V303M) | binding | – | Kd | 0.08 µM |
